Measurements reported in ChEMBL document CHEMBL4007422 (J Med Chem, 2017).
Active and inactive are the calls of the source. The calls are words filed in the database; no cut-off is given here.

Experiments:
Cytochrome P450 2C9 = Cytochrome P450 2C9 (Homo sapiens, UniProt P11712); experiment: Inhibition of CYP2C9 in human liver microsomes in presence of NADPH by LC-MS/MS analysis; format: ADME
Outline: (§1)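 Pooled human liver microsomes. IC50 determined from isoform-specific marker activities for CYP1A2, 2A6, 2B6, 2C8, 2C9, 2C19 (mephenytoin hydroxylation) and 2E1.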

[1] = AUC (0 to t) in Beagle dog at 10 mg/kg, po; format: ADME, organism-based, Canis lupus familiaris; conditions: in vivo
[2] = Protein binding in rat plasma at 1 uM after 6 hrs by LC-MS/MS based rapid equilibrium dialysis method; format: ADME, cell-free; conditions: read-out: PPB
Outline: (§2)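 Plasma protein binding in rat, dog and human plasma determined by equilibrium dialysis.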

Salmonella typhimurium [3] = experiment: Mutagenicity in Salmonella typhimurium TA1537 in presence of metabolic activation; format: toxicity; conditions: salmonella enterica subsp. enterica serovar typhimurium
PBL = experiment: Nonclastogenic effect in human PBL by chromosomal aberration test; format: cell-based
[4] = AUC (0 to t) in Wistar rat at 10 mg/kg, po by LC-MS/MS analysis; format: ADME, organism-based; conditions: Wistar, in vivo
Cytochrome P450 2A6 = Cytochrome P450 2A6 (Homo sapiens, UniProt P11509); experiment: Inhibition of CYP2A6 in human liver microsomes in presence of NADPH by LC-MS/MS analysis; format: ADME; outline: as §1
Cytochrome P450 2A6, sequence (P11509 whole entry): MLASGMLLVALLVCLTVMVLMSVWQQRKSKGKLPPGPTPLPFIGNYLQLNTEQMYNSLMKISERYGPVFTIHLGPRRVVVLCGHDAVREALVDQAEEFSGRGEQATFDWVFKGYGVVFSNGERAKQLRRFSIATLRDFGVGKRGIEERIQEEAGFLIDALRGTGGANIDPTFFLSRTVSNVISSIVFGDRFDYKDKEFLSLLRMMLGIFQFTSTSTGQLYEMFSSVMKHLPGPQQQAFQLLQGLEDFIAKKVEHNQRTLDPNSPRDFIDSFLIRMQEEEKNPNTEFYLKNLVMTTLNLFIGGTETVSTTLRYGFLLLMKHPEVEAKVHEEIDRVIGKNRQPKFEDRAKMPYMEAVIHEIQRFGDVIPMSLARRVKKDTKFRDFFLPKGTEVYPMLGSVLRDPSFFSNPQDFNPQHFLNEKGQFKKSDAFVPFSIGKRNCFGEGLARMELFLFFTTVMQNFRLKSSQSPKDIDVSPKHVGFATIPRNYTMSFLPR

Rattus norvegicus [5] = experiment: Cognitive enhancing effect in contextual fear conditioning rat model assessed as reversal of scopolamine-induced emotional memory deficits at 1 to 10 mg/kg, po administered for 1 hr followed by scopolamine challenge for 120 mins; format: functional, organism-based
[6] = target: 5-hydroxytryptamine receptor 7 (Rattus norvegicus) (UniProt P32305); experiment: Binding affinity to recombinant rat 5-HT7 receptor expressed in CHOK1 cells assessed as inhibition of 5-HT stimulated cAMP accumulation after 4 hrs by luciferase reporter gene assay; format: cell-based
5-hydroxytryptamine receptor 7 (Rattus norvegicus), sequence (P32305 whole entry): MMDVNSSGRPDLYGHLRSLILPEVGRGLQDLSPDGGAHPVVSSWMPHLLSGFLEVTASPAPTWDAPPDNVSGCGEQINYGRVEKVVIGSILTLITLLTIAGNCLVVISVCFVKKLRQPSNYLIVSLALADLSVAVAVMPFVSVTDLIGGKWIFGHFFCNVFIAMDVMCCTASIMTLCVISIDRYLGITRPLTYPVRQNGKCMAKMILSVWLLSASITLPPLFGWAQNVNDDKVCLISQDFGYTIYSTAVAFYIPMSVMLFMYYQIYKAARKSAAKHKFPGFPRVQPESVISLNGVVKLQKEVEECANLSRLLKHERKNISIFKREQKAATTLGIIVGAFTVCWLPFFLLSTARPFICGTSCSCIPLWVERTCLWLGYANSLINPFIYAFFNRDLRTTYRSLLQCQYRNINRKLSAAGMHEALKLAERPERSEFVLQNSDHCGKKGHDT

[7] = Clearance in Beagle dog at 3 mg/kg, iv; format: ADME, organism-based, Canis lupus familiaris; conditions: in vivo
Rattus norvegicus [8] = experiment: Effect on basal level of acetylcholine in Wistar rat ventral hippocampus at 1 to 3 mg/kg, po after 6 hrs by LC-MS/MS based microdialysis method; format: ADME, organism-based; conditions: in vivo
Outline: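 Male Wistar rats (240−300 g) fitted under isoflurane with a ventral hippocampal guide cannula (AP −5.2, ML +5.0, DV −3.8 mm from bregma). Probe (4 mm membrane) inserted 16 h before study. Perfusion with aCSF pH 7.2 at 1.5 μL/min, 2 h stabilization, five basal 20-min samples. Test agent given p.o.; donepezil and memantine (1 mg/kg s.c. each) given 30 min later in combination arms. Dialysates collected 6 h (4 h for combination), acetylcholine measured by LC-MS/MS, expressed as % of mean basal.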

Salmonella typhimurium [9] = experiment: Mutagenicity in Salmonella typhimurium TA98 in presence of metabolic activation; format: toxicity; conditions: salmonella enterica subsp. enterica serovar typhimurium
[10] = Ratio of drug uptake in Wistar rat brain to plasma at 10 mg/kg, po by LC-MS/MS analysis; format: ADME, organism-based; conditions: read-out: BPR
Hepatocyte [11] = experiment: Induction of CYP3A4 mRNA expression in human hepatocytes at 0.01 to 1 uM after 3 days by qRT-PCR analysis; format: ADME, cell-based; conditions: 72 h
Outline: (§3)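 Plateable human hepatocytes exposed to 0.01, 0.1 and 1.0 μM. CYP1A2, CYP2B6 and CYP3A4 induction read as both mRNA expression and enzyme activity.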

Hepatocyte [12] = experiment: Induction of CYP1A2 mRNA expression in human hepatocytes at 0.01 to 1 uM after 3 days by qRT-PCR analysis; format: ADME, cell-based; conditions: 72 h; outline: as §3
[13] = Protein binding in human plasma at 1 uM after 6 hrs by LC-MS/MS based rapid equilibrium dialysis method; format: ADME, cell-free; conditions: read-out: PPB (converted); outline: as §2
Rattus norvegicus [14] = experiment: Toxicity in Wistar rat assessed as induction of cholinergic side effects at 1 and 3 mg/kg, po in presence of 1 mg/kg of donepezil and memantine administered sc 30 mins post compound treatment measured after 4 hrs by LC-MS/MS based microdialysis method relative to control; format: organism-based; conditions: in vivo
Outline: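 The probe (4 mm membrane) was inserted 16 h before the study and perfused with aCSF (pH 7.2) at 1.5 μL/min, with 2 h stabilization. Five 20-min basal samples were taken before oral compound. Donepezil and memantine (1 mg/kg s.c. each) were given 30 min later. Dialysates were collected for 4 h and acetylcholine measured by LC-MS/MS as % of basal. Comparison was against donepezil+memantine by two-way ANOVA.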

Cytochrome P450 3A4 = Cytochrome P450 3A4 (Homo sapiens, UniProt P08684); experiment: Inhibition of CYP3A4 in human liver microsomes using testosterone as substrate in presence of NADPH by LC-MS/MS analysis; format: ADME
Cytochrome P450 3A4, sequence (P08684 whole entry): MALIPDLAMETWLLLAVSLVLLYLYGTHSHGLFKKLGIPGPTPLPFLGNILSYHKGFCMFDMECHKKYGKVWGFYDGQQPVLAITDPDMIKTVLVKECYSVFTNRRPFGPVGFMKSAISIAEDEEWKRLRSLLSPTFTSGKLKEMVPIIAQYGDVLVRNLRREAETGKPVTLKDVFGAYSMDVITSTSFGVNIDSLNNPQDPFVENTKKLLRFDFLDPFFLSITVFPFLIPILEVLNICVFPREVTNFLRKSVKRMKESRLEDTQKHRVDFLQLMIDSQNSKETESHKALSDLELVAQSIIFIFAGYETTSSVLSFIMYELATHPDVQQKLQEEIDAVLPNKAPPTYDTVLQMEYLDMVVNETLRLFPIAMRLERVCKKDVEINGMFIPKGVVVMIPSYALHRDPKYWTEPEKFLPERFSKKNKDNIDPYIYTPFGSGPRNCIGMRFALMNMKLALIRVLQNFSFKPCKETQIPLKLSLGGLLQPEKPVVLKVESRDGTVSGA
Outline: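 CYP3A4 inhibition in human liver microsomes using testosterone hydroxylation as the probe reaction; IC50 determined.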

Cytochrome P450 2B6 = Cytochrome P450 2B6 (Homo sapiens, UniProt P20813); experiment: Inhibition of CYP2B6 in human liver microsomes in presence of NADPH by LC-MS/MS analysis; format: ADME; outline: as §1
Cytochrome P450 2B6, sequence (P20813 whole entry): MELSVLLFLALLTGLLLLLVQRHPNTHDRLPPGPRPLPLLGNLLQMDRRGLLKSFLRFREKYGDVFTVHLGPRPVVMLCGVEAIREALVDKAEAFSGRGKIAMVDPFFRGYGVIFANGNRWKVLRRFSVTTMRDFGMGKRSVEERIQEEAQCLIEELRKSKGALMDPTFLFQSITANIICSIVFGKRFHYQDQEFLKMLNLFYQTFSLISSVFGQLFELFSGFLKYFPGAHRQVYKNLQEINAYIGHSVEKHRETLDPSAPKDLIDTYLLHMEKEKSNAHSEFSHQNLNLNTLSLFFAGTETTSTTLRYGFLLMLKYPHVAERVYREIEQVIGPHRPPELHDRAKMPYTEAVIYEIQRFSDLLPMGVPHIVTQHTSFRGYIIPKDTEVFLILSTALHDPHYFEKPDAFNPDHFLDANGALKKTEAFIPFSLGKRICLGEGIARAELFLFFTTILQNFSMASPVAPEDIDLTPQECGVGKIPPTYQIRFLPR

Cytochrome P450 1A2 = Cytochrome P450 1A2 (Homo sapiens, UniProt P05177); experiment: Inhibition of CYP1A2 in human liver microsomes in presence of NADPH by LC-MS/MS analysis; format: ADME; outline: as §1
Cytochrome P450 1A2, sequence (P05177 whole entry): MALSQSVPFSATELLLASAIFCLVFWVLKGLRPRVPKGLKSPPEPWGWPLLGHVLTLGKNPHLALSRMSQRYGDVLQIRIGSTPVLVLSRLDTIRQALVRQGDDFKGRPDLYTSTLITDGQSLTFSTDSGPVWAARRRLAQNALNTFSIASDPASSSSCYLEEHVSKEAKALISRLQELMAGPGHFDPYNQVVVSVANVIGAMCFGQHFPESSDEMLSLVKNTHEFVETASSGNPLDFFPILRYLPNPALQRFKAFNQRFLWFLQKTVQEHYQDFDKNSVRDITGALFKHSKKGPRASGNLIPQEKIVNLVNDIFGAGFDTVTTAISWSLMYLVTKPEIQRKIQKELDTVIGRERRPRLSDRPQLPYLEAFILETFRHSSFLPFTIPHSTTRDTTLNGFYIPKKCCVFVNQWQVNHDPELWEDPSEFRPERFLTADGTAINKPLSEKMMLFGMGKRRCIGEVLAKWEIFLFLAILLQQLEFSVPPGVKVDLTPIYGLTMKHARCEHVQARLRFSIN

[15] = target: Alpha-2C adrenergic receptor (Homo sapiens) (UniProt P18825); experiment: Inhibition of recombinant human adrenergic alpha 2C receptor expressed in CHOK1 cells at 1 uM; format: cell-based
Alpha-2C adrenergic receptor (Homo sapiens), sequence (P18825 whole entry): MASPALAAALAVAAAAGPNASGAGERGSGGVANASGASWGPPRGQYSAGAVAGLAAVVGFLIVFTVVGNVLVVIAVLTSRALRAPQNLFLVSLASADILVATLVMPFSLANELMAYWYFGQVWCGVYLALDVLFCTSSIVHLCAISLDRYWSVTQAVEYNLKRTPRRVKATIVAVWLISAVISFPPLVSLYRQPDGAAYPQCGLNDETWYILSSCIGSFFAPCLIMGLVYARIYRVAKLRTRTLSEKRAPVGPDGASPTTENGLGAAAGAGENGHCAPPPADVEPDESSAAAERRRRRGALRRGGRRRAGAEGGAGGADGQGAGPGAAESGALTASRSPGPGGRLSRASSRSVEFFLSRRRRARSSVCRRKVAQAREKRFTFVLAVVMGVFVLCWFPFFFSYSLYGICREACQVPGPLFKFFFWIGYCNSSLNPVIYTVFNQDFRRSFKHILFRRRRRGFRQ

[16] = target: T1, 5-hydroxytryptamine receptor 1A (Homo sapiens) (UniProt P08908); experiment: Displacement of [3H]-8-OH-DPAT from recombinant human 5-HT1A receptor expressed in HEK293 EBNA cell membranes after 120 mins by microbeta scintillation counting analysis
T1 sequence (whole entry): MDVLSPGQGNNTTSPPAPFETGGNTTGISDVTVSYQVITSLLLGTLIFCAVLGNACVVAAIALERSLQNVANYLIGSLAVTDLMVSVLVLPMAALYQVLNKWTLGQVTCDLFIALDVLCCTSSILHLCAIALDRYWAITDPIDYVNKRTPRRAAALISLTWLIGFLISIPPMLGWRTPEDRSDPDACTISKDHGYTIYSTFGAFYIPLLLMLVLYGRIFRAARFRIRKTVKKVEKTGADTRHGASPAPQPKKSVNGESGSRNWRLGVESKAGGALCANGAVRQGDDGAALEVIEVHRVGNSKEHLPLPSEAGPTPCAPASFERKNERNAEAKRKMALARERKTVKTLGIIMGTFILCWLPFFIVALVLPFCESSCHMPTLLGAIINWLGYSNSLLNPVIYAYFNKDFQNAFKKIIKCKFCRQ

Cytochrome P450 2C9, sequence (P11712 whole entry, canonical isoform): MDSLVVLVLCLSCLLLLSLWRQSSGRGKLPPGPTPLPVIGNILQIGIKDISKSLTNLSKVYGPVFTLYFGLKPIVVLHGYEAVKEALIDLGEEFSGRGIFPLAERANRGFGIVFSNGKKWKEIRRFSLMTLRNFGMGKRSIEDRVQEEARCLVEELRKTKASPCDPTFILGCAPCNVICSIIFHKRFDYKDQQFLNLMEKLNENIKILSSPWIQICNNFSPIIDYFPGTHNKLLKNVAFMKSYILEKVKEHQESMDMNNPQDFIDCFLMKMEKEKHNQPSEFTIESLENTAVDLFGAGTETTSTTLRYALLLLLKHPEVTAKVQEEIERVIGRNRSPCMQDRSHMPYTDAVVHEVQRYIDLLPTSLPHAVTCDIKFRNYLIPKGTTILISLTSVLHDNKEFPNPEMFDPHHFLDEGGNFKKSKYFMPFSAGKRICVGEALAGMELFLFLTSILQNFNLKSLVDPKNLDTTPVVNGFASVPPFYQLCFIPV

Compound COc1ccc2c(c1)c(CN1CCN(C)CC1)cn2S(=O)(=O)c1ccccc1Br.CS(=O)(=O)O.O has an IC50 (Cytochrome P450 2C9) of over 10 µM, an AUC(0-t) [1] of 1360 ng·h/mL and a fraction unbound at 6 h, 1 µM [2] of 0.01. The Activity (Salmonella typhimurium [3]) was “Non-Toxic”, the Activity (PBL) was “Non-Toxic” and the AUC(0-t) [4] was 784 ng·h/mL. The IC50 (Cytochrome P450 2A6) was over 10 µM, the Activity (Rattus norvegicus [5]) was “Active” and the Activity [6] was “inactive”. For the same compound, the clearance [7] was 46.4 mL/min/kg, the Activity (Rattus norvegicus [8]) was “Non-Toxic” and the Activity (Salmonella typhimurium [9]) was “Non-Toxic”. The Kp [10] was 1.48, the Activity (Hepatocyte [11]) was “Non-Toxic” and the Activity (Hepatocyte [12]) was “Non-Toxic”. For the same compound, the fraction unbound at 6 h, 1 µM [13] was 0.02, the Activity (Rattus norvegicus [14]) was “Non-Toxic” and the IC50 (Cytochrome P450 3A4) was 2640 nM. The IC50 (Cytochrome P450 2B6) was over 10 µM, the IC50 (Cytochrome P450 1A2) was over 10 µM and the inhibition [15] was over 50%. The Activity [16] was “inactive”.
